Test results from ChEMBL document CHEMBL3856209, “Novel pyrazolopyridine derivatives as potential angiogenesis inhibitors: Synthesis, biological evaluation and transcriptome-based mechanistic analysis” (Eur J Med Chem, 2016).
Blank lines part the entries; values can stand above or below the compound they belong to. Calls of active or inactive are those of the source.

Legend:
HUVEC [1] = assay: Effect on CKS1B gene expression in serum-starved HUVEC after 6 hrs by microarray analysis relative to control; format: functional, Homo sapiens
Method in brief: (§1)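 Serum-starved confluent HUVEC treated with 2 μM compound or DMSO in 2.5% FBS for 6 h or 24 h; RNA hybridized to Illumina Human-HT12 arrays. Data background-corrected, vst-transformed and rsn-normalized. Differential probes called by moderated paired t-test (limma) at p < 0.05 and log2 fold change >|0.5| vs DMSO.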

HUVEC [2] = assay: Effect on CKS2 gene expression in serum-starved HUVEC after 24 hrs by microarray analysis relative to control; format: functional, Homo sapiens
Method in brief: (§2)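 Confluent, serum-starved HUVEC (pooled from 3–5 donors, passage ≤4) treated with 2 μM compound or vehicle with 2.5% FBS for 6 h or 24 h. Total RNA hybridized to Illumina Human-HT12 arrays. Data were background-corrected, vst-transformed and rsn-normalized. Hits called by moderated paired t-test versus DMSO-treated cells, p < 0.05 and log2 fold change >|0.5|.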

HUVEC [3] = assay: Effect on ZAK gene expression in serum-starved HUVEC after 6 hrs by microarray analysis relative to control; format: functional, Homo sapiens
HUVEC [4] = assay: Effect on SIVA1 gene expression in serum-starved HUVEC after 24 hrs by microarray analysis relative to control; format: functional, Homo sapiens
HUVEC [5] = assay: Effect on CDC20 gene expression in serum-starved HUVEC after 6 hrs by microarray analysis relative to control; format: functional, Homo sapiens; method in brief: as §1
HUVEC [6] = assay: Effect on TAOK1 gene expression in serum-starved HUVEC after 24 hrs by microarray analysis relative to control; format: functional, Homo sapiens
HUVEC [7] = assay: Effect on RETSAT gene expression in serum-starved HUVEC after 24 hrs by microarray analysis relative to control; format: functional, Homo sapiens
HUVEC [8] = assay: Effect on IL10 gene expression in serum-starved HUVEC after 6 hrs by microarray analysis relative to control; format: functional, Homo sapiens; method in brief: as §2
[9] = biological target: Vascular endothelial growth factor receptor 2 (Homo sapiens) (UniProt P35968); assay: Inhibition of VEGF-165-induced VEGFR2 autophosphorylation at Tyr996 in serum-starved HUVEC at 2 uM preincubated for 2 hrs followed by VEGF-165 induction measured after 5 mins by Western blot analysis; format: cell-based
HUVEC [10] = assay: Effect on MIR181A2HG gene expression in serum-starved HUVEC after 24 hrs by microarray analysis relative to control; format: functional, Homo sapiens
Method in brief: (§3)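 Serum-starved confluent HUVEC (pooled from 3–5 donors, passage ≤4) were treated with 2 μM compound or vehicle in 2.5% FBS for 6 h or 24 h, and total RNA was isolated. Hybridization was on Illumina Human-HT12. Data were processed with bgAdjust, vst and rsn normalization. Changes versus DMSO were called by moderated paired t-test at p < 0.05 and |log2 fold change| > 0.5.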

HUVEC [11] = assay: Effect on KIF22 gene expression in serum-starved HUVEC after 24 hrs by microarray analysis relative to control; format: functional, Homo sapiens; method in brief: as §2
HUVEC [12] = assay: Effect on CYTL1 gene expression in serum-starved HUVEC after 6 hrs by microarray analysis relative to control; format: functional, Homo sapiens
Method in brief: (§4)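 Confluent serum-starved HUVEC (primary, pooled from 3–5 donors, passage ≤4) treated with 2 μM compound or DMSO vehicle in 2.5% FBS for 6 h or 24 h. Total RNA hybridized to Illumina Human-HT12 arrays, background-corrected, vst-transformed and rsn-normalized. Differential expression versus DMSO by moderated paired t-test (p < 0.05, |log2 fold change| > 0.5).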

HUVEC [13] = assay: Effect on UBE2J1 gene expression in serum-starved HUVEC after 6 hrs by microarray analysis relative to control; format: functional, Homo sapiens
HUVEC [14] = assay: Effect on PCYT2 gene expression in serum-starved HUVEC after 24 hrs by microarray analysis relative to control; format: functional, Homo sapiens
[15] = Upregulation of MSMO1 gene expression in serum-starved HUVEC at 2 uM after 24 hrs by qRT-PCR analysis; format: functional, cell-based; settings: Homo sapiens
HUVEC [16] = assay: Effect on TUBB2B gene expression in serum-starved HUVEC after 6 hrs by microarray analysis relative to control; format: functional, Homo sapiens
HUVEC [17] = assay: Effect on CCL5 gene expression in serum-starved HUVEC after 6 hrs by microarray analysis relative to control; format: functional, Homo sapiens; method in brief: as §1
HUVEC [18] = assay: Effect on OIP5 gene expression in serum-starved HUVEC after 6 hrs by microarray analysis relative to control; format: functional, Homo sapiens
HUVEC [19] = assay: Effect on GPR116 gene expression in serum-starved HUVEC after 6 hrs by microarray analysis relative to control; format: functional, Homo sapiens; method in brief: as §2
HUVEC [20] = assay: Effect on PLK4 gene expression in serum-starved HUVEC after 6 hrs by microarray analysis relative to control; format: functional, Homo sapiens; method in brief: as §3
HUVEC [21] = assay: Effect on SMC4 gene expression in serum-starved HUVEC after 6 hrs by microarray analysis relative to control; format: functional, Homo sapiens
HUVEC [22] = assay: Effect on FUCA1 gene expression in serum-starved HUVEC after 24 hrs by microarray analysis relative to control; format: functional, Homo sapiens; method in brief: as §4
HUVEC [23] = assay: Effect on TRIP13 gene expression in serum-starved HUVEC after 6 hrs by microarray analysis relative to control; format: functional, Homo sapiens
HUVEC [24] = assay: Effect on UACA gene expression in serum-starved HUVEC after 6 hrs by microarray analysis relative to control; format: functional, Homo sapiens
HUVEC [25] = assay: Effect on HLA-DRB4 gene expression in serum-starved HUVEC after 6 hrs by microarray analysis relative to control; format: functional, Homo sapiens; method in brief: as §2
HUVEC [26] = assay: Effect on FDPS gene expression in serum-starved HUVEC after 6 hrs by microarray analysis relative to control; format: functional, Homo sapiens
Method in brief: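 Serum-starved confluent HUVEC (primary, pooled from 3–5 donors, passage ≤4) treated with 2 μM test compound or DMSO vehicle (working dilutions ≤0.1% v/v) in presence of 2.5% FBS for 6 h or 24 h; total RNA hybridized to Illumina Human-HT12 arrays; background correction, vst, rsn normalization; moderated paired t-test versus DMSO, thresholds p < 0.05 and log2 fold change >|0.5|.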

HUVEC [27] = assay: Effect on SULT1C4 gene expression in serum-starved HUVEC after 6 hrs by microarray analysis relative to control; format: functional, Homo sapiens
HUVEC [28] = assay: Effect on KRT7 gene expression in serum-starved HUVEC after 6 hrs by microarray analysis relative to control; format: functional, Homo sapiens
HUVEC [29] = assay: Effect on CCNA2 gene expression in serum-starved HUVEC after 24 hrs by microarray analysis relative to control; format: functional, Homo sapiens; method in brief: as §4
HUVEC [30] = assay: Effect on HMGB2 gene expression in serum-starved HUVEC after 6 hrs by microarray analysis relative to control; format: functional, Homo sapiens
HUVEC [31] = assay: Effect on F2RL1 gene expression in serum-starved HUVEC after 6 hrs by microarray analysis relative to control; format: functional, Homo sapiens; method in brief: as §4
HUVEC [32] = assay: Effect on AFAP1L1 gene expression in serum-starved HUVEC after 6 hrs by microarray analysis relative to control; format: functional, Homo sapiens; method in brief: as §4
HUVEC [33] = assay: Effect on EIF3CL gene expression in serum-starved HUVEC after 24 hrs by microarray analysis relative to control; format: functional, Homo sapiens; method in brief: as §4
HUVEC [34] = assay: Effect on LSS gene expression in serum-starved HUVEC after 6 hrs by microarray analysis relative to control; format: functional, Homo sapiens
HUVEC [35] = assay: Effect on KIF4A gene expression in serum-starved HUVEC after 6 hrs by microarray analysis relative to control; format: functional, Homo sapiens
HUVEC [36] = assay: Effect on MYLIP gene expression in serum-starved HUVEC after 24 hrs by microarray analysis relative to control; format: functional, Homo sapiens; method in brief: as §3
HUVEC [37] = assay: Effect on SQLE gene expression in serum-starved HUVEC after 24 hrs by microarray analysis relative to control; format: functional, Homo sapiens

Vascular endothelial growth factor receptor 2 (Homo sapiens), sequence (P35968 whole entry): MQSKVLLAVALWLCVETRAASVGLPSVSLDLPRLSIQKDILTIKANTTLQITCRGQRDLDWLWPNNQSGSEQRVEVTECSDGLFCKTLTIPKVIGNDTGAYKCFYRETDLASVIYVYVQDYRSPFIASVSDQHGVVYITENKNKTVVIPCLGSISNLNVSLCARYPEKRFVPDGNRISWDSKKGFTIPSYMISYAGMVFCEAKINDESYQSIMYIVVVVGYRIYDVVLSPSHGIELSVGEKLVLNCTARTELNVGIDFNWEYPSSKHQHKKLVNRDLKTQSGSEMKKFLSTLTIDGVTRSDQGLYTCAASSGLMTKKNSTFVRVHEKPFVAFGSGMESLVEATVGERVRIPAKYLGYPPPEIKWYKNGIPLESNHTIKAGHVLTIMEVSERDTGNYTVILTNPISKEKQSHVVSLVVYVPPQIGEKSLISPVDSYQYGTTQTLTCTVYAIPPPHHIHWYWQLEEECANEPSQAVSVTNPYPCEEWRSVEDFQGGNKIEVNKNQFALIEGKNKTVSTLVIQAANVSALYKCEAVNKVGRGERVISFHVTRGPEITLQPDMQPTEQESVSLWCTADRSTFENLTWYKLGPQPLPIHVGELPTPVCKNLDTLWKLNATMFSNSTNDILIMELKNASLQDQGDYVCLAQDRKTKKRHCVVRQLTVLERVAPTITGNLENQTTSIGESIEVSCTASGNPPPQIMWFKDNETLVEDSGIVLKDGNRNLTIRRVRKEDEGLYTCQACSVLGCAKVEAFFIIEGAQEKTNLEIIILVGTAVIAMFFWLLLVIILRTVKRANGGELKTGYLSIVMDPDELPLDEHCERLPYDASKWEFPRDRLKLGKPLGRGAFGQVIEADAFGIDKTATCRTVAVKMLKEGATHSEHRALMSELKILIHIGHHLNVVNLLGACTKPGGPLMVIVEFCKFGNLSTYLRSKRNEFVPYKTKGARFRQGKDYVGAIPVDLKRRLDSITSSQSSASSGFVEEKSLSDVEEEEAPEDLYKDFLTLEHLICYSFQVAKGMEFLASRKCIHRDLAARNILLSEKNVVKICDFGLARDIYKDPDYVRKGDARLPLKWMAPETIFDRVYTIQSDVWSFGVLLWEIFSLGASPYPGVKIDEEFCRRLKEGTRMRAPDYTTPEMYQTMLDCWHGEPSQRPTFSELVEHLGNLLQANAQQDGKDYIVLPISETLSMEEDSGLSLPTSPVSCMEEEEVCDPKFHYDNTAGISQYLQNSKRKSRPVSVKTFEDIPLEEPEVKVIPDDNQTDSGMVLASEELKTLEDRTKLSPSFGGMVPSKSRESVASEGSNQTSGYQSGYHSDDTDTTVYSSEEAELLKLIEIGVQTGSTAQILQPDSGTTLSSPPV

Structure (SMILES): COc1ccc(Cn2nc(-c3ccccc3)c3cc(Cl)nc(N4CCNCC4)c32)cc1
log2FC (HUVEC [1]): -0.0514
log2FC (HUVEC [2]): -0.5724
log2FC (HUVEC [3]): 0.5589
log2FC (HUVEC [4]): -0.5225
fold change (FC) (HUVEC [5]): 0.127

inhibition [9]: Active
Structure (SMILES): COc1ccc(Cn2nc(-c3ccccc3)c3cc(Nc4ccc(N5CCN(C)CC5)cc4)nc(N4CCNCC4)c32)cc1
log2FC (HUVEC [6]): 0.6142
log2FC (HUVEC [7]): -0.5409
log2FC (HUVEC [8]): 0.4049
log2FC (HUVEC [10]): 0.5287
log2FC (HUVEC [11]): -0.5297

Structure (SMILES): COc1ccc(Cn2nc(-c3ccccc3)c3cc(Nc4ccc(N5CCN(C)CC5)cc4)nc(N4CCN(C)CC4)c32)cc1
fold change (FC) (HUVEC [12]): 0.0261
log2FC (HUVEC [13]): 0.4634
log2FC (HUVEC [14]): 0.5377
Activity [15]: Active
fold change (FC) (HUVEC [16]): 0.219
fold change (FC) (HUVEC [17]): 0.2358
fold change (FC) (HUVEC [18]): -0.4214
fold change (FC) (HUVEC [19]): 0.1625
fold change (FC) (HUVEC [20]): 0.1554
fold change (FC) (HUVEC [21]): 0.0208
fold change (FC) (HUVEC [22]): -1.0254
log2FC (HUVEC [23]): -0.1432
fold change (FC) (HUVEC [24]): 0.2427
fold change (FC) (HUVEC [25]): 0.3506
fold change (FC) (HUVEC [26]): -0.059
fold change (FC) (HUVEC [27]): 0.1329
fold change (FC) (HUVEC [28]): 0.2295
fold change (FC) (HUVEC [29]): -0.7529
fold change (FC) (HUVEC [30]): -0.0362
fold change (FC) (HUVEC [31]): 0.5398
fold change (FC) (HUVEC [32]): 0.0116
fold change (FC) (HUVEC [33]): -0.1982
fold change (FC) (HUVEC [34]): 0.4912
fold change (FC) (HUVEC [35]): 0.0285
log2FC (HUVEC [36]): -0.2675
log2FC (HUVEC [37]): 1.0535 - 1.1624
